Where a chain is given by its changes, count along the chain named.
How the values were obtained:
Format in all cases: cell-based
rP2X2 Ile185Vah = biological target: T1, rP2X2 Ile185Vah (Rattus norvegicus, UniProt P49653); assay: Two-electrode voltage clamp, oocytes expressing rP2X2 Ile185Vah
T1 sequence (P49653 1-472): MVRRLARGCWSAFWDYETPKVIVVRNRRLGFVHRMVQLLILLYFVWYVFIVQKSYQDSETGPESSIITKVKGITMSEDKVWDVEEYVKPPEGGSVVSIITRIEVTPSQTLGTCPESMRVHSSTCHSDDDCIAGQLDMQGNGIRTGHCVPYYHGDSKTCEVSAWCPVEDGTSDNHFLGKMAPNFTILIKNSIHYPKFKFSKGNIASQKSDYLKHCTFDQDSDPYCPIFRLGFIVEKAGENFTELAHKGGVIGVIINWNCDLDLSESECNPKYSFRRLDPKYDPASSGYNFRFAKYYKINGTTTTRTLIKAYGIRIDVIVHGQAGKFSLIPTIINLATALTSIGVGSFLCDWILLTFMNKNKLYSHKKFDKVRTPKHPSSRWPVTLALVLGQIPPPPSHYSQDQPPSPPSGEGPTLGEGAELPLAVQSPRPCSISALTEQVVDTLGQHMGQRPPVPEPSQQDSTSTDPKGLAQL
In short: (§1)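 The backbone ester was introduced by nonsense suppression. TAG-mutant rP2X2 mRNA was co-injected into Xenopus oocytes with tRNA enzymatically aminoacylated with 2-hydroxyisovaleric acid. Uncharged tRNA co-injection served as the negative control. After incubation at 18°C, two-electrode voltage clamp was done at −40 mV in ND96 (pH 7.4). ATP concentration-response data were normalised and Hill-fitted for EC50 and nH, given as mean ± SEM.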

rP2X2 Val96Vah = biological target: T2, rP2X2 Val96Vah (Rattus norvegicus, UniProt P49653); assay: Two-electrode voltage clamp, oocytes expressing rP2X2 Val96Vah
T2 sequence (P49653 1-472): T1 sequence (P49653 1-472)
In short: as §1

rP2X2 Lys188Arg = biological target: T3, rP2X2 Lys188Arg (Rattus norvegicus, UniProt P49653, K188R); assay: Two-electrode voltage clamp, oocytes expressing rP2X2 Lys188Arg
T3 sequence (P49653 1-472 K188R): T1 sequence (P49653 1-472) with K188R
In short: (§2)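 Mutations were made by site-directed mutagenesis. Xenopus oocytes were injected with rP2X2 mRNA and incubated in L-15 at 18°C. Two-electrode voltage clamp was done 1–2 days later at −40 mV under ND96 perfusion (pH 7.4). ATP concentration-response currents were normalised and fitted to a one-component Hill equation for EC50 and Hill coefficient. Results are mean ± SEM, tested by one-way ANOVA with Dunnett's test against WT.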

rP2X2 Ile185Val = biological target: T4, rP2X2 Ile185Val (Rattus norvegicus, UniProt P49653, I185V); assay: Two-electrode voltage clamp, oocytes expressing rP2X2 Ile185Val
T4 sequence (P49653 1-472 I185V): T1 sequence (P49653 1-472) with I185V
In short: as §2

rP2X2 Lys69Gln = biological target: T5, rP2X2 Lys69Gln (Rattus norvegicus, UniProt P49653, K69Q); assay: Two-electrode voltage clamp, oocytes expressing rP2X2 Lys69Gln; conditions: for EC50: EC50, Lys69Gln
T5 sequence (P49653 1-472 K69Q): T1 sequence (P49653 1-472) with K69Q
In short: as §2

[1] = biological target: T6, rat P2X2 receptor (rP2X2R) WT (Rattus norvegicus, UniProt P49653)
T6 sequence (P49653 1-472): T1 sequence (P49653 1-472)
In short: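 Collagenase-digested Xenopus oocytes were injected with WT rP2X2 mRNA (30 ng) and kept in L-15 at 18°C. Two-electrode voltage clamp was done 1–2 days later at −40 mV in ND96 (pH 7.4). Agonists were freshly dissolved in ND96 at pH 7.4. Responses were normalised to 1 mM ATP current in the same cell, and Hill fits gave EC50 and nH. Relative efficacy is the agonist maximal current versus 1 mM ATP. Results are mean ± SEM, compared by one-way ANOVA with Dunnett's test.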

Fold increase in EC50 (decrease in sensitivity), Ile185Vah versus Ile185Val (rP2X2 Ile185Vah; Ile185Vah compared with Ile185Val): 20 fold
EC50 (rP2X2 Ile185Vah; Ile185Vah, mean ± SEM): 460 ± 20 µM
EC50 (rP2X2 Val96Vah): 27 ± 2 µM
Effect of Vah incorporation on EC50 (in words) (rP2X2 Val96Vah; Val96Vah compared with WT): did not affect the ATP EC50
EC50 (rP2X2 Lys188Arg): 57 ± 8 µM
EC50 (rP2X2 Ile185Val): 23 ± 3 µM
EC50 (rP2X2 Lys69Gln): > 5000 µM
EC50 (rP2X2 Lys69Gln; mean ± SEM): 16600 µM
nH (Hill coefficient) (rP2X2 Lys69Gln; Lys69Gln): 2.4 ± 0.1
EC50 [1]: 32 ± 4 µM
SMILES: Nc1ncnc2c1ncn2[C@@H]1O[C@H](COP(=O)(O)OP(=O)(O)OP(=O)(O)O)[C@@H](O)[C@H]1O [ATP, Adenosine 5′-triphosphate]

— paper PMC6605687 (The Journal of General Physiology, 2019)
